Measurements: ChEMBL document CHEMBL3526029, “Disposition and metabolism of GSK2251052 in humans: a novel boron-containing antibiotic” (Drug Metab Dispos, 2013)

What was measured:
Liver microsome = assay: Drug metabolism in human liver microsomes assessed as (S)-3-(3-(aminomethyl)-1-hydroxy-1,3-dihydrobenzo[c][1,2]oxaborol-7-yloxy)propanoicacid formation at 50 to 500 uM after 3 hrs by liquid scintillation counting in presence of NADPH regeneration system; type: ADME
Plasma [1] = assay: Clearance in healthy human plasma assessed as radioactivity at 1500 mg, iv infusion for 1 hr as single dose; type: ADME, organism-based; conditions: in vivo
Method in brief: (§1)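 Six fasted healthy men received 1500 mg [14C]GSK2251052 as a 1-h i.v. infusion. Blood and plasma were sampled from predose to 336 h after infusion start. Radioactivity was counted by LSC; plasma below 870 ng eq/ml was reanalysed by accelerator MS, with predose background subtracted. Noncompartmental analysis used actual sampling times, linear-up/log-down trapezoids and CL = dose/AUC(0-∞).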

[2] = Drug recovery in healthy human urine at 1500 mg, iv infusion for 1 hr as single dose after 240 hrs; type: ADME, organism-based; conditions: read-out: Drug recovery
Plasma [3] = assay: Cmax in healthy human plasma assessed as radioactivity at 1500 mg, iv infusion for 1 hr as single dose; type: ADME, organism-based; set-up: dose 1500 mg, route intravenous; conditions: in vivo; method in brief: as §1
[4] = Drug recovery in healthy human urine assessed as total radioactivity at 1500 mg, iv infusion for 1 hr as single dose after 120 to 336 hrs by HPLC method; type: ADME, organism-based; conditions: in vivo, in the assay text read “0 to 120 hrs” for “120 to 336 hrs”
Method in brief: (§2)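 Urine pooled by weight per subject over 0–120 h; 120–336 h pools from all subjects combined into one composite. Centrifuged at ~21,000g, then supernatant profiled by HPLC (Atlantis T3, ammonium acetate pH 4.5/methanol, 30°C) with radiochemical detection plus MS identification. Results are % of dose, corrected for centrifugation recovery measured by triplicate LSC.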

[5] = Drug recovery in healthy human urine at 1500 mg, iv infusion for 1 hr as single dose after 312 hrs; type: ADME, organism-based; conditions: read-out: Drug recovery
[6] = Total drug recovery in healthy human at 1500 mg, iv infusion for 1 hr as single dose after 144 hrs; type: ADME, organism-based; conditions: in vivo, read-out: Drug recovery
[7] = Drug recovery in healthy human feces at 1500 mg, iv infusion for 1 hr as single dose after 216 hrs; type: ADME, organism-based; conditions: faeces, read-out: Drug recovery
Blood [8] = assay: Clearance in healthy human whole blood assessed as radioactivity at 1500 mg, iv infusion for 1 hr as single dose; type: ADME, organism-based; conditions: in vivo; method in brief: as §1
[9] = Drug metabolism in cynomolgus monkey liver S9 fraction assessed as (S)-3-(3-(aminomethyl)-1-hydroxy-1,3-dihydrobenzo[c][1,2]oxaborol-7-yloxy)propanoicacid formation at 50 to 500 uM after 3 hrs by liquid scintillation counting in presence of NAD+ and ADH inhibitor 4-MP; type: ADME, subcellular, Macaca fascicularis; conditions: s9, 3 h
Method in brief: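 NAD+ (7.5 mM) incubations of [14C]GSK2251052 with 4 mg/ml monkey liver cytosol or liver S9 in pyrophosphate buffer included 4-MP at 0.6 mM final. Incubations ran in triplicate at 37°C. Extracts were counted by LSC and pooled for radio-HPLC.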

[10] = Drug recovery in healthy human feces at 1500 mg, iv infusion for 1 hr as single dose after 48 hrs; type: ADME, organism-based; conditions: read-out: Drug recovery
[11] = Drug recovery in healthy human urine at 1500 mg, iv infusion for 1 hr as single dose after 96 hrs; type: ADME, organism-based; conditions: read-out: Drug recovery
[12] = Drug recovery in healthy human urine at 1500 mg, iv infusion for 1 hr as single dose after 72 hrs; type: ADME, organism-based; conditions: read-out: Drug recovery
[13] = Drug recovery in healthy human feces at 1500 mg, iv infusion for 1 hr as single dose after 24 hrs; type: ADME, organism-based; conditions: read-out: Drug recovery
[14] = Drug metabolism in healthy human urine assessed as (S)-3-(3-(aminomethyl)-1-hydroxy-1,3-dihydrobenzo[c][1,2]oxaborol-7-yloxy)propanoicacid formation at 1500 mg, iv infusion for 1 hr as single dose by mass spectrometry; type: ADME, organism-based; conditions: in vivo
Method in brief: (§3)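 Urine was collected through 336 h after a 1500 mg [14C] i.v. 1-h infusion to six men. Samples were pooled by weight (0–120 h per subject; 120–336 h composite) and centrifuged. Profiling used HPLC (Atlantis T3, ammonium acetate pH 4.5/methanol, 30°C) with fraction radioactivity counting. Identity came from Orbitrap positive-ion accurate mass. Values were given as % dose, corrected for recovery.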

[15] = Drug recovery in healthy human urine at 1500 mg, iv infusion for 1 hr as single dose after 288 hrs; type: ADME, organism-based; conditions: read-out: Drug recovery
[16] = Total drug recovery in healthy human at 1500 mg, iv infusion for 1 hr as single dose after 240 hrs; type: ADME, organism-based; conditions: in vivo, read-out: Drug recovery
Method in brief: (§4)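 Six healthy adult males, fasted ≥10 h, got one 1500 mg [14C]GSK2251052 dose ([…], 0.56 MBq) as a constant-rate 1-h IV infusion in 0.9% NaCl. Urine was collected at 0–6, 6–12 and 12–24 h, then in 24-h blocks to 336 h; feces in 24-h blocks. Urine was counted directly by LSC; feces were homogenized and combusted in duplicate before LSC. Cumulative recovery is given as mean % of dose.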

Plasma [17] = assay: AUC (0 to t) in healthy human plasma assessed as radioactivity at 1500 mg, iv infusion for 1 hr as single dose; type: ADME, organism-based; conditions: in vivo; method in brief: as §1
[18] = Drug recovery in healthy human feces at 1500 mg, iv infusion for 1 hr as single dose after 192 hrs; type: ADME, organism-based; conditions: faeces, read-out: Drug recovery
[19] = Drug metabolism in healthy human urine assessed as 3-(3-(2-amino-1-hydroxyethyl)-2-hydroxyphenoxy)propanoic acid formation at 1500 mg, iv infusion for 1 hr as single dose by mass spectrometry; type: ADME, organism-based; conditions: in vivo; method in brief: as §3
Blood [20] = assay: Half life in healthy human whole blood assessed as radioactivity at 1500 mg, iv infusion for 1 hr as single dose; type: ADME, organism-based; conditions: in vivo
Method in brief: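 Healthy men got a single 1500 mg [14C] dose by 1 h i.v. infusion. K2EDTA blood was sampled up to 336 h. Radioactivity in blood and plasma was measured by LSC, with AMS for plasma below LLQ. Parent and M3 were measured by LC/MS/MS (5–10,000 ng/ml range). Noncompartmental analysis used actual times, with t1/2 = ln2/λz and Tmax observed directly, timed from infusion start.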

[21] = Total drug recovery in healthy human at 1500 mg, iv infusion for 1 hr as single dose after 24 hrs; type: ADME, organism-based; conditions: in vivo, read-out: Drug recovery; method in brief: as §4
[22] = Total drug recovery in healthy human at 1500 mg, iv infusion for 1 hr as single dose after 336 hrs; type: ADME, organism-based; conditions: in vivo, read-out: Drug recovery; method in brief: as §4
[23] = Drug recovery in healthy human urine at 1500 mg, iv infusion for 1 hr as single dose after 192 hrs; type: ADME, organism-based; conditions: read-out: Drug recovery
[24] = Drug recovery in healthy human feces at 1500 mg, iv infusion for 1 hr as single dose after 72 hrs; type: ADME, organism-based; conditions: read-out: Drug recovery
[25] = Drug recovery in healthy human urine at 1500 mg, iv infusion for 1 hr as single dose after 24 hrs; type: ADME, organism-based; conditions: read-out: Drug recovery
[26] = Drug recovery in healthy human urine at 1500 mg, iv infusion for 1 hr as single dose after 120 to 336 hrs by HPLC method; type: ADME, organism-based; conditions: in the assay text read “0 to 120 hrs” for “120 to 336 hrs”, read-out: Drug recovery; method in brief: as §2
[27] = Drug recovery in healthy human feces at 1500 mg, iv infusion for 1 hr as single dose after 288 hrs; type: ADME, organism-based; conditions: faeces, read-out: Drug recovery
[28] = Drug metabolism in healthy human urine assessed as 2-(2-amino-1-hydroxyethyl)-6-(3-hydroxypropoxy)phenol formation at 1500 mg, iv infusion for 1 hr as single dose by mass spectrometry; type: ADME, organism-based; conditions: in vivo; method in brief: as §3

Question: With `Cl.N[14CH2][C@H]1OB(O)c2c(OCCCO)cccc21` as the compound, how does the Drug metabolism (Liver microsome) read?
Answer: The Drug metabolism was “metabolite_not_detected”.

Question: What about the CL (Plasma [1]) of the same compound?
Answer: The CL was 7.7 L/h.

Question: What about the dose excreted at 240 h [2] of the same compound?
Answer: Its dose excreted at 240 h is 88.8%.

Question: What about the Cmax (Plasma [3]) of the same compound?
Answer: Its Cmax is 24300 ng/mL.

Question: And the Drug recovery [4]?
Answer: Its Drug recovery is 83.1%.

Question: And the dose excreted at 312 h [5]?
Answer: The dose excreted at 312 h was 90.2%.

Question: And the dose excreted at 144 h [6]?
Answer: Its dose excreted at 144 h is 92.6%.

Question: What about the dose excreted at 216 h [7] of the same compound?
Answer: The dose excreted at 216 h was 7.6%.

Question: What about the CL (Blood [8]) of the same compound?
Answer: The CL was 7.79 L/h.

Question: And the Drug metabolism [9]?
Answer: Its Drug metabolism is “metabolite_not_detected”.

Question: And the dose excreted at 48 h [10]?
Answer: Its dose excreted at 48 h is 1.3%.

Question: What about the dose excreted at 96 h [11] of the same compound?
Answer: The dose excreted at 96 h was 81.1%.

Question: What about the dose excreted at 72 h [12] of the same compound?
Answer: Its dose excreted at 72 h is 76.9%.

Question: And the dose excreted at 24 h [13]?
Answer: Its dose excreted at 24 h is 0.1%.

Question: What about the Drug recovery [14] of the same compound?
Answer: The Drug recovery was “metabolite_detected”.

Question: And the dose excreted at 288 h [15]?
Answer: The dose excreted at 288 h was 89.8%.

Question: And the dose excreted at 240 h [16]?
Answer: Its dose excreted at 240 h is 96.4%.

Question: And the AUCt (Plasma [17])?
Answer: The AUCt was 191 µg·h/mL.

Question: What about the dose excreted at 192 h [18] of the same compound?
Answer: Its dose excreted at 192 h is 7.6%.

Question: What about the Drug recovery [19] of the same compound?
Answer: Its Drug recovery is “metabolite_detected”.

Question: What about the t1/2 (Blood [20]) of the same compound?
Answer: The t1/2 was 14.3 h.

Question: And the dose excreted at 24 h [21]?
Answer: Its dose excreted at 24 h is 51.3%.

Question: And the dose excreted at 336 h [22]?
Answer: The dose excreted at 336 h was 98.2%.

Question: And the dose excreted at 192 h [23]?
Answer: The dose excreted at 192 h was 87.4%.

Question: And the dose excreted at 72 h [24]?
Answer: Its dose excreted at 72 h is 4.3%.

Question: And the dose excreted at 24 h [25]?
Answer: Its dose excreted at 24 h is 51.2%.

Question: And the dose excreted [26]?
Answer: Its dose excreted is 28.9%.

Question: And the dose excreted at 288 h [27]?
Answer: Its dose excreted at 288 h is 7.6%.

Question: What about the Drug recovery [28] of the same compound?
Answer: Its Drug recovery is “metabolite_detected”.
